ChEMBL document CHEMBL1275449, “Potent in vitro antifungal activities of naturally occurring acetylenic acids” (Antimicrob Agents Chemother, 2008)
Active and inactive are the calls of the source. The rule behind the calls is not given here.

Columns and labels:
Aspergillus fumigatus [1] = assay: Antifungal activity against Aspergillus fumigatus ATCC 204305 at 178.6 uM after 48 hrs by CLSI method; assay type: functional, organism-based
Trichophyton rubrum [2] = assay: Antifungal activity against Trichophyton rubrum ATCC 10218 at 178.6 uM after 5 days by CLSI method; assay type: functional, organism-based
Aspergillus niger = assay: Antifungal activity against Aspergillus niger ATCC 16404 at 178.6 uM after 48 hrs by CLSI method; assay type: functional, organism-based
SK-MEL = assay: Cytotoxicity against human SK-MEL cells up to 32 uM by neutral red method; assay type: cell-based
Procedure, shortened: (§1)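 Neutral red uptake cytotoxicity, top concentration 32 μM.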

Vero = assay: Cytotoxicity against African green monkey Vero cells up to 32 uM by neutral red method; assay type: cell-based; settings: chlorocebus sabaeus; procedure, shortened: as §1
Aspergillus fumigatus [3] = assay: Antifungal activity against Aspergillus fumigatus ATCC 90906 at 178.6 uM after 48 hrs by CLSI method; assay type: functional, organism-based
[4] = system: Trichophyton mentagrophytes; assay: Antifungal activity against Trichophyton mentagrophytes ATCC 9533 at 178.6 uM after 5 days by CLSI method; assay type: functional, organism-based
Candida albicans [5] = assay: Antifungal activity against Fluconazole resistant Candida albicans isolate 17 at 178.6 uM after 48 hrs by CLSI method; assay type: functional, organism-based
Procedure, shortened: (§2)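 Candida in CLSI broth microdilution. Saline colony suspension set to 1.5 × 10³ CFU/ml (final) in MOPS-buffered RPMI 1640, pH 7.0. Test agent given as twofold serial dilutions in 20% DMSO-saline, duplicate wells. 35°C for 48 h. Growth read as OD530 before and after incubation. Percent inhibition scored at the highest test concentration.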

Candida tropicalis = assay: Antifungal activity against Candida tropicalis ATCC 750 at 178.6 uM after 48 hrs by CLSI method; assay type: functional, organism-based
Procedure, shortened: (§3)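 Yeast suspensions made from 3-5 colonies off 24-72 h SD agar plates in saline. They were diluted by OD630 standard curve in RPMI 1640 (0.2% dextrose, 0.03% glutamine, 0.165 M MOPS, pH 7.0) to 1.5 × 10³ CFU/ml. Twofold dilutions (11 concentrations, 20% DMSO-saline) run in duplicate. OD530 read before and after 35°C, 48 h. Line values are top test concentrations; no-growth endpoints give MIC/MFC.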

Pichia kudriavzevii = assay: Antifungal activity against Candida krusei ATCC 6258 after 48 hrs by CLSI method; assay type: functional, organism-based; settings: ATCC 6258, 48 h
Procedure, shortened: (§4)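 Candida inocula came from 24–72-h SD agar colonies suspended in saline. They were diluted by OD630 standard curve into RPMI 1640 (0.2% dextrose, 0.03% glutamine, 0.165 M MOPS, pH 7.0) to 1.5 × 10³ CFU/ml. Compounds were run as 11 twofold dilutions in 20% DMSO-saline, in duplicate, at 35°C for 48 h, with OD530 read before and after. Percent growth at the top concentration, IC50, MIC, and MFC (SD agar plating) were derived.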

KB = assay: Cytotoxicity against human KB cells up to 32 uM by neutral red method; assay type: cell-based; procedure, shortened: as §1
LLC-PK1 = assay: Cytotoxicity against pig LLC-PK1 cells up to 32 uM by neutral red method; assay type: cell-based, Sus scrofa; procedure, shortened: as §1
Candida albicans [6] = assay: Antifungal activity against Candida albicans ATCC 32354 at 178.6 uM after 48 hrs by CLSI method; assay type: functional, organism-based; procedure, shortened: as §4
BT-549 = assay: Cytotoxicity against human BT549 cells up to 32 uM by neutral red method; assay type: cell-based; procedure, shortened: as §1
Candida parapsilosis = assay: Antifungal activity against Candida parapsilosis ATCC 22019 at 178.6 uM after 48 hrs by CLSI method; assay type: functional, organism-based; procedure, shortened: as §3
Cryptococcus neoformans [7] = assay: Antifungal activity against Cryptococcus neoformans ATCC 90113 at 178.6 uM after 72 hrs by CLSI method; assay type: functional, organism-based
Procedure, shortened: (§5)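 SD broth replaced RPMI because growth in RPMI was poor; other CLSI conditions were kept. Inoculum was 1.5 × 10³ CFU/ml from colonies on SD agar, checked by plating. Twofold serial dilutions (11 concentrations) in 20% DMSO-saline were tested in duplicate. OD530 was read before and after incubation at 35°C for 72 h. Percent growth gave IC50; the MIC is the lowest concentration with no detectable growth.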

SK-OV-3 = assay: Cytotoxicity against human SKOV3 cells up to 32 uM by neutral red method; assay type: cell-based; procedure, shortened: as §1
Trichophyton rubrum [8] = assay: Antifungal activity against Trichophyton rubrum ATCC 10218 by CLSI method; assay type: functional, organism-based
Procedure, shortened: (§6)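 Growth scraped from 1- to 6-week-old potato dextrose slants and filtered through Miracloth. Diluted in 5% Alamar blue-RPMI 1640 (MOPS pH 7.0) to 2.7 × 10⁴ CFU/ml. Eleven twofold dilutions in duplicate. Fluorescence at 544 nm excitation/590 nm emission read before and after 35°C, 5 days. IC50 fitted from percent growth. MIC taken as no detectable growth; MFC from clear or blue wells plated on PD agar.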

Candida albicans [9] = assay: Antifungal activity against Candida albicans ATCC 14053 at 178.6 uM after 48 hrs by CLSI method; assay type: functional, organism-based
[10] = system: Trichophyton mentagrophytes; assay: Antifungal activity against Trichophyton mentagrophytes ATCC MYA-4439 by CLSI method; assay type: functional, organism-based; procedure, shortened: as §6
Trichophyton rubrum [11] = assay: Antifungal activity against Trichophyton rubrum ATCC MYA-4438 by CLSI method; assay type: functional, organism-based; procedure, shortened: as §6
Candida albicans [12] = assay: Antifungal activity against Candida albicans ATCC 60193 at 178.6 uM after 48 hrs by CLSI method; assay type: functional, organism-based; procedure, shortened: as §4
Cryptococcus neoformans [13] = assay: Antifungal activity against Cryptococcus neoformans ATCC 66031 after 72 hrs by CLSI method; assay type: functional, organism-based; settings: ATCC 66031, 72 h; procedure, shortened: as §5
Nakaseomyces glabratus = assay: Antifungal activity against Candida glabrata ATCC 90030 at 178.6 uM after 48 hrs by CLSI method; assay type: functional, organism-based; procedure, shortened: as §4
Candida albicans [14] = assay: Antifungal activity against Candida albicans ATCC 90028 at 178.6 uM after 48 hrs by CLSI method; assay type: functional, organism-based; procedure, shortened: as §4
Aspergillus flavus = assay: Antifungal activity against Aspergillus flavus ATCC 204304 at 178.6 uM after 48 hrs by CLSI method; assay type: functional, organism-based
Cryptococcus neoformans [15] = assay: Antifungal activity against Cryptococcus neoformans ATCC 66031 at 178.6 uM after 72 hrs by CLSI method; assay type: functional, organism-based; procedure, shortened: as §5
Trichophyton rubrum [16] = assay: Antifungal activity against Trichophyton rubrum ATCC MYA-4438 at 178.6 uM after 5 days by CLSI method; assay type: functional, organism-based
Candida albicans [17] = assay: Antifungal activity against Candida albicans ATCC 200955 at 178.6 uM after 48 hrs by CLSI method; assay type: functional, organism-based; procedure, shortened: as §4
[18] = system: Trichophyton mentagrophytes; assay: Antifungal activity against Trichophyton mentagrophytes ATCC MYA-4439 at 178.6 uM after 5 days by CLSI method; assay type: functional, organism-based
Candida albicans [19] = assay: Antifungal activity against Fluconazole resistant Candida albicans isolate 1 at 178.6 uM after 48 hrs by CLSI method; assay type: functional, organism-based; procedure, shortened: as §2

CCCCCCCCC#CCCCCCCCC(=O)O
Activity (Aspergillus fumigatus [1]): inactive | Activity (Trichophyton rubrum [2]): inactive | Activity (Aspergillus niger): inactive | Activity (SK-MEL): Non-toxic | Activity (Vero): Non-toxic | Activity (Aspergillus fumigatus [3]): inactive | Activity [4]: inactive | Activity (Candida albicans [5]): inactive | Activity (Candida tropicalis): inactive | IC50 (Pichia kudriavzevii): > 179 µM | Activity (KB): Non-toxic | Activity (LLC-PK1): Non-toxic | Activity (Candida albicans [6]): inactive | Activity (BT-549): Non-toxic | Activity (Candida parapsilosis): inactive | Activity (Cryptococcus neoformans [7]): inactive | Activity (SK-OV-3): Non-toxic | IC50 (Trichophyton rubrum [8]): > 179 µM | Activity (Candida albicans [9]): inactive | IC50 [10]: > 179 µM | IC50 (Trichophyton rubrum [11]): 80.2 µM | Activity (Candida albicans [12]): inactive | IC50 (Cryptococcus neoformans [13]): > 179 µM | Activity (Nakaseomyces glabratus): inactive | Activity (Candida albicans [14]): inactive | Activity (Aspergillus flavus): inactive | Activity (Cryptococcus neoformans [15]): inactive | Activity (Trichophyton rubrum [16]): inactive | Activity (Candida albicans [17]): inactive | Activity [18]: inactive | Activity (Candida albicans [19]): inactive
